In PMC12039533 (Journal of Food and Drug Analysis, 2025) one finds IC50 data, which are given here for one molecule.

The target of one assay is T1, FLT3 (Homo sapiens, UniProt P36888).
T1 sequence (P36888 27-993): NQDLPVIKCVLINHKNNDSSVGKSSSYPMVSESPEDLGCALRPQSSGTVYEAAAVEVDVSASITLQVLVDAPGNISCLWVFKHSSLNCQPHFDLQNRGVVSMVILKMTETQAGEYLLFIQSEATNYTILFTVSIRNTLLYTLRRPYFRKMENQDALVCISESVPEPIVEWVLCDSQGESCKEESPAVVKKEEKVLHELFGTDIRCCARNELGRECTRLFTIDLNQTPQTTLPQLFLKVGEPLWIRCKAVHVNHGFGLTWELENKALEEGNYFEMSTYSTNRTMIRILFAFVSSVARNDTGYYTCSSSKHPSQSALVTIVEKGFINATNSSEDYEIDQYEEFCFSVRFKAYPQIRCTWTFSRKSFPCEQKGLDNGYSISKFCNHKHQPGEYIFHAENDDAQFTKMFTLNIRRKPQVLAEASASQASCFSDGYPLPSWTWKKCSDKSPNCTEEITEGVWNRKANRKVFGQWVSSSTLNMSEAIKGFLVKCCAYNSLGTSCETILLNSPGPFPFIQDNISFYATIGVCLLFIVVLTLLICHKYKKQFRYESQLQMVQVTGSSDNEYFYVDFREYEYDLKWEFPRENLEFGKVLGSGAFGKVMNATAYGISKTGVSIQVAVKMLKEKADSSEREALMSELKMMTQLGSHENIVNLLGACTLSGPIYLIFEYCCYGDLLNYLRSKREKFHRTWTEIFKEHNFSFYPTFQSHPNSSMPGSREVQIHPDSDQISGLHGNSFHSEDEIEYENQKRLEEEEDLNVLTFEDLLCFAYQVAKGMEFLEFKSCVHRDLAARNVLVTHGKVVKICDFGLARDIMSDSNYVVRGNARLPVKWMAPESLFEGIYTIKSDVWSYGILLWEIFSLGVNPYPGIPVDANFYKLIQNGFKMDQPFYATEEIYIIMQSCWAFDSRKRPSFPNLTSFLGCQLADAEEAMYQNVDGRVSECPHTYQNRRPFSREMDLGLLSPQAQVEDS
The assay can be described thus: HTRF KinEASE in vitro kinase assay. It is filed as biochemical. (TR-FRET usually uses a lanthanide donor and a delayed reading to cut background.)

The target in another assay is SRPK1 (Homo sapiens, UniProt Q96SB4). The assay is described as follows: HTRF KinEASE in vitro kinase assay. It is filed as biochemical. The essentials:
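Kinase activity was measured with the HTRF KinEASE STK/TK kit, and the TR-FRET signal was read on a multilabel microplate reader. Percent inhibition was calculated from the signal, and the IC50 was derived from these inhibition rates.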

Chain of SRPK1 (Q96SB4 whole entry): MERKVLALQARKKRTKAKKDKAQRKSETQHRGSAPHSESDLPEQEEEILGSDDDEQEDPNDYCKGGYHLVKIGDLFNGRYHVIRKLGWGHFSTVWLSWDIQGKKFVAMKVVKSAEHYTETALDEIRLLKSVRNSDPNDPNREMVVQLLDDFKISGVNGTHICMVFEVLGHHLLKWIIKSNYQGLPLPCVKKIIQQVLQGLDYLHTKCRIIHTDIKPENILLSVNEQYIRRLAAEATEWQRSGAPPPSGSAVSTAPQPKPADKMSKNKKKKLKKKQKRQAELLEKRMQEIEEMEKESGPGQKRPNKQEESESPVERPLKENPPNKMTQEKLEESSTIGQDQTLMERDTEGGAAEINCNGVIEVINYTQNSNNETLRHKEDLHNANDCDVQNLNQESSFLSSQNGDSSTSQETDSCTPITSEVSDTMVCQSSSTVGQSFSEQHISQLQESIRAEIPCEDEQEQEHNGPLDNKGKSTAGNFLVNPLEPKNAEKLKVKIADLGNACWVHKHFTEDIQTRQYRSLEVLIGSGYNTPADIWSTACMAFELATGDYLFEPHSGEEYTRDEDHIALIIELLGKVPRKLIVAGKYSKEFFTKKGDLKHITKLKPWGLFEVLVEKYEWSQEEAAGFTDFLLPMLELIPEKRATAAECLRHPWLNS

Consider `COc1cc(O)c(CC=C(C)C)c(O)c1C(=O)/C=C/c1ccc(O)cc1` [XN, Xanthohumol], for which the IC50 (usually the concentration needed to halve the response being measured) against FLT3 is 1510 ± 440 nM; at SRPK1, 370 ± 150 nM.
